Screening data as filed in PubChem.
MC4R ag barr – human MC4R agonism via beta-arrestin. U2OS MC4R beta-arrestin complementation, luminescence; percent of melanotan II response, DMSO zero. 360,000 compounds, 0.98% hits. P32245. activation, % at 8.9 µM. AID 540308;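 active = activation above a per-plate cutoff, the mean activation of sample wells on that plate plus 3 SD, cut at about 8% in these data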
FXN GAA850 act – activators of GAA850 frataxin (FXN) promoter; 360,000 compounds, 0.56% hits; activation, % at 6 µM; AID 540364; HEK293 lucGAA850 FXN promoter luciferase reporter, 24 h; percent of 10 µM SAHA response;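 active = activation above the average of all compounds screened plus 3 SD, cutoff fixed separately per campaign, cut at about 7.5% in these data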
MC4R antagonist – antagonists of human melanocortin 4 receptor (MC4R). P32245. MC4R-expressing cells, MTII-stimulated cAMP, LANCE TR-FRET. inhibition, % at 6.5 µM. 360,000 compounds, 0.48% hits;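 active = inhibition above its plate's cutoff, the mean of tested wells on that plate plus 3 SD, cut at about 29% in these data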
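System – human MC4R-expressing U2OS cells · Also added – Melanotan II · Dosing – one concentration, 6.5 µM nominal · Timing – 30-min compound, 1-h challenge, 1-h detection, room temperature · Measured by – Eu-cAMP/anti-cAMP TR-FRET, emission 671 nm · Replicates – singlicate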
m5-HT2A agonist – agonists of mouse serotonin 5-HT2A receptor (HTR2A) | activation, % at 7.6 µM | AID 624169 | 360,000 compounds, 0.66% hits | CHO-K1 mHTR2A beta-arrestin complementation, luminescence; percent of 30 µM serotonin response;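 active = activation above a run cutoff, the mean activation of all tested compounds plus 3 SD, cut at about 14% in these data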
AHR act – activates the human aryl hydrocarbon receptor. P35869. AHR-responsive luciferase reporter cells, luminescence. activation, % at 5 µM. 320,000 compounds, 2.5% hits. AID 2796; in the data active = activation above about 47%
A number is an active result; - = inactive; . = no result given. This is a sample that favours compounds with a hit; in the whole collection about 4.7% have one here.

SMILES | MC4R ag barr | FXN GAA850 act | MC4R antagonist | m5-HT2A agonist | AHR act
COc1cc(C(=O)OCCc2cc3ccccc3c(=O)o2)cc(OC)c1OC | - | - | - | - | -
CC1(C)Cc2c(sc3nc(-c4cccs4)n(N)c(=O)c23)CO1 | - | - | - | - | 73
Cc1ccc2[nH]c(C)c(/C=N/Nc3nc4ccccc4s3)c2c1 | - | - | - | - | 65
CCCCn1c(N)c(N(CC(C)C)C(=O)c2ccc(S(=O)(=O)N3CCCCCC3)cc2)c(=O)[nH]c1=O | - | - | - | - | -
O=S(=O)(Nc1nc(-c2sccc2Cl)cs1)c1cc(Cl)ccc1Cl | - | - | - | 19.6 | -
Cc1ccsc1/C=N/n1c(-c2ccccn2)n[nH]c1=S | - | - | - | - | 50.8
Cc1ccc(O)c(-c2cc(-c3ccccc3[N+](=O)[O-])[nH]n2)c1 | 8.9 | - | - | - | -
Cc1ccc(Nc2nc(-c3sc(NC(=O)c4ccco4)nc3C)cs2)cc1 | - | - | - | - | 58.0
COc1ccccc1NC(=O)CCCn1c(=S)[nH]c2ccccc2c1=O | - | - | - | - | 48
Cc1cc(C)n(-c2ccc(C(=O)OCC(=O)NC(c3ccccc3)c3ccccc3)cc2)n1 | 9.3 | - | - | - | -
Cc1cccc(OC(=O)NCCOC(=O)N(O)c2ccc(Cl)cc2)c1 | - | - | - | - | 52.6
Cc1nn(-c2ccccc2)c(=O)c2ccccc12 | - | - | - | - | 61
C(=N\Nc1nc(-c2ccccc2)cs1)/c1cccs1 | - | - | - | - | 60.3
COc1cccc(N2CCN(C(=S)Nc3cc(C)cc(C)c3)CC2)c1 | - | - | - | - | -
Cc1ccc(N/C=C/C(=O)c2ccc(C)cc2)cc1 | - | - | - | - | -
Cc1cc(NC(=O)c2c(Cl)c(C)nn2C)no1 | - | - | - | - | -
CC(C)Oc1ccc(-c2cc(=O)[nH]c(=O)[nH]2)cc1 | - | - | - | - | 69
O=C(CSc1nc(-c2ccco2)cc(C(F)(F)F)n1)Nc1ccccc1C(F)(F)F | 9.4 | - | - | - | -
COC(=O)C1=C(C)N(Cc2ccccc2)C(=NCCc2c[nH]c3ccccc23)N[C@H]1c1cccc(C(F)(F)F)c1 | 33 | - | - | - | -
Cc1ccccc1Cn1cc(NC(=O)c2cc(C3CC3)on2)cn1 | - | - | - | - | 74
O=Nc1c2nc3ccccc3n(O)c-2c2ccccc12 | - | - | - | - | 100.6
O=[N+]([O-])c1cc2c(cc1C=Nc1ccccc1)OCO2 | - | - | - | 15 | -
FC(F)(F)c1cccc(Cn2c3[n+](c4ccc(C(F)(F)F)cc42)CCCCC3)c1 | - | - | - | - | -
CC(Cc1n[nH]c(=S)n1N)c1ccccc1 (centres undefined) | - | - | - | - | -
O=C(O)c1cc(N2CCOCC2)nc2ccccc12 | - | - | - | - | -
SMILES | MC4R ag barr | FXN GAA850 act | MC4R antagonist | m5-HT2A agonist | AHR act
Cc1cc(=O)[nH]c(/N=C(\N)Nc2ccc(SC(F)F)cc2)n1 | - | - | - | - | 68
O=c1[nH]c(CS(=O)(=O)c2ccccc2)nc2ccccc12 | - | - | - | - | 74.0
COc1cccc(C(=O)N2CCN(c3ccccn3)CC2)c1 | - | - | - | - | -
COc1ccc(N/C=C(\C#N)c2nc3ccccc3n2C)c(OC)c1 | - | - | - | - | 109
CC(=O)Nc1nc(C)c(-c2csc(Nc3ccc(O)cc3)n2)s1 | - | - | - | - | 49
COc1cc2c(cc1OC(C)=O)CCCCC2=O | - | - | - | - | .
O=C(NCc1ccccc1)c1cc(C2CCCCN2C(=O)c2ccc(Cl)cc2)on1 (centres undefined) | - | - | - | - | .
NC(=O)N/N=C/c1ccc(-c2cccc(C(F)(F)F)c2)o1 | - | - | - | - | 78
COc1ccccc1NC(=O)c1ccc(NC(=O)CNC(=O)c2ccc(OC)c(OC)c2)cc1 | - | - | - | - | -
Cc1cc(Nc2ccc3c(c2)OCCO3)c2ccccc2n1 | - | - | - | - | -
O=C(Nc1ccccc1C(=O)NC1CC1)c1ccccc1 | - | - | - | - | -
Cc1cc(Oc2cccc3c2S(=O)(=O)N(C2CCCC2)CC(COCc2ccccc2)O3)cc(C)c1C (centres undefined) | - | - | - | - | .
CN(C)CCN(Cc1ccccc1)C(c1cc2ccccc2o1)c1nnnn1C(C)(C)C (centres undefined) | . | . | . | - | .
Cn1c(=O)c(C(=O)Nc2ncccc2O)c(O)c2ccccc21 | - | - | - | - | 77
O=C(Nc1ccnc(-c2cccnc2)n1)c1cccs1 | - | - | - | - | 64
Cn1cc(S(=O)(=O)CC(=O)N2CCc3ccccc32)c2ccccc21 | - | - | - | - | -
